# An excerpt weighted towards active compounds, which were near 12% of everything screened.
# ABCB1 block: blocks JC-1 efflux by human ABCB1 transporter. CCRF-Adr cells, flow cytometry. inhibition, % at 6.6 µM. 0.067% of 190,000 active; in the data active means inhibition above about 40%;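 further: 0% = vehicle and 100% = reference inhibitor; higher value means more JC-1 retained so stronger ABCB1 efflux block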
# ABCG2 inh: inhibitors of human ABCG2 transporter, ABCB1 counter-screen | Q9UNQ0 | IgMXP3 cells, JC-1 efflux, flow cytometry | inhibition, % at 6.6 µM | 0.1% of 190,000 active | AID 1325;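 active means inhibition above 80%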;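 further: 0% = DMSO and 100% = nicardipine control wells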
# Target sequence (Q9UNQ0 whole entry, looked up): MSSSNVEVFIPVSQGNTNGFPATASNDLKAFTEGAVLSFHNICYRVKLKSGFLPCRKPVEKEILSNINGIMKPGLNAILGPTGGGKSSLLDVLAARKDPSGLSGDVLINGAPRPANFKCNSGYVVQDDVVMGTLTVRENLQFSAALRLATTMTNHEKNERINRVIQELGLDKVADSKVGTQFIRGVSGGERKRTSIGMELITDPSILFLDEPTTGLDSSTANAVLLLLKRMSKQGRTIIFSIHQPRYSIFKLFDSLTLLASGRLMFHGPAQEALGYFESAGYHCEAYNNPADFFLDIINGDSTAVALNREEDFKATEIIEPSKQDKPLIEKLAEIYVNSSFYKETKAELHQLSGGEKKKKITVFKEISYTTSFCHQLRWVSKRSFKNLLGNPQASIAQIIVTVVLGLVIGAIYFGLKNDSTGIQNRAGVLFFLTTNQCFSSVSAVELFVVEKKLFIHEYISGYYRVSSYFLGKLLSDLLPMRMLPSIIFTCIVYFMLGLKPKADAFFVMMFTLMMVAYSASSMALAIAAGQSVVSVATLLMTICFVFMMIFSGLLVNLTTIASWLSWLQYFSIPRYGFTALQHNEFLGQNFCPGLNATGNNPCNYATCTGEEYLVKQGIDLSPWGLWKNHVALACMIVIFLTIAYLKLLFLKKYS
#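 System: two drug-resistant human cell lines, ABCG2 and ABCB1; controls: nicardipine high and DMSO low controls; times: 10 min exposure at 25 °C with rotation, no wash; detection: flow cytometry of retained JC-1 fluorescence; read-out basis: percent efflux inhibition, scaled nicardipine 100% to DMSO 0%; doses: one concentration, 6.6 µM final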
# RAM inhibit: inhibitors of the yeast RAM network. S. cerevisiae dse1pr::URA3 reporter, 5-FOA growth OD615, 2 d; analog-sensitive cbk1-as2 kinase mutant strain. inhibition, % at 50 µM. 1.8% of 190,000 active;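 active means inhibition above a set limit, 3 SD over mean compound inhibition, cut at about 8.4% in these data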;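 further: 0% = DMSO-only wells with no growth and 100% = 10 µM 1-NA-PP1 full growth; inhibition rescues growth on 5-FOA so higher OD means more RAM inhibition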
# WT yeast gro inh: growth inhibition of WT yeast, mitochondrial fusion screen; inhibition, % at 10 µM; 2.1% of 190,000 active; AID 1362; mitochondrial fusion phenotypic screen, WT strain; in the data active means inhibition above about 58%; tested in S. cerevisiae
# L major viab: inhibitors of Leishmania major promastigote growth | AID 1063 | Leishmania major promastigotes, resazurin fluorescence viability | inhibition, % at 10 µM | 9% of 200,000 active; in the data active means inhibition above about 50%;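 further: promastigotes grown with compound for 44 hours at 28 °C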
# The depositor's hits bear a star; . = not tested or not shown.
SMILES,ABCB1 block,ABCG2 inh,RAM inhibit,WT yeast gro inh,L major viab
CCC1=C/C(=C/c2sc3ccccc3[n+]2CC)CC(C)(C)C1,0,-2,4,20,99*
CNC(=S)Nc1ccc(C)cc1,0,0,0,-2,-8
CC(C)c1ccc2c(c1)[C@H]1OCC[C@H]1[C@@H](c1cccs1)N2,1,7,0,6,1
Cc1nc(NCc2ccco2)c2c(C)c(C)sc2n1,1,10,1,2,31
CCCC(=O)Nc1nc(C)c(-c2csc(Nc3ccccc3C)n2)s1,0,0,3,21,10
CC(Oc1ccc(Cl)cc1)c1ccc(C#N)c(=O)[nH]1 (configuration not stated),-1,-1,0,0,-7
Cc1ccc(Cn2ncc(Cl)c(Cl)c2=O)cc1,0,0,1,-7,60*
O=C(N=C1c2ccccc2CN1c1ccc(F)c(Cl)c1)c1cccnc1Cl,1,-3,0,-8,12
Cn1c(=O)c2c(nc(SCCN3CCCCC3)n2Cc2ccc(Cl)cc2)n(C)c1=O,3,5,-1,5,90*
CC(CNc1ccccc1O)C(=O)O (configuration not stated),0,-2,0,-1,-2
COc1ccc(CCNS(=O)(=O)c2ccc(OC)cc2)cc1,1,2,1,74*,-4
CN(Cc1nc(-c2cccs2)no1)CC1COCCO1 (configuration not stated),0,3,1,-6,-8
COC(=O)c1cc(N2CCN(C)CC2)nc2ccccc12,0,0,2,1,5
N#CC(C#N)=C1C=CC=CN1/C(=C\c1ccco1)C(=O)c1ccc(-c2ccccc2)cc1,0,-2,2,-2,100*
Cc1cccc(OCC(O)CN2CCN(C3CCCCC3)CC2)c1 (configuration not stated),1,11,0,-16,91*
CCOc1ccccc1N/C(=N/c1nc(C)cc(C)n1)NC(=O)Nc1ccc(Cl)c(Cl)c1,0,3,2,4,13
Cc1cc2nc(-c3ccc(SCc4ccccn4)nc3)[nH]c2cc1C,0,0,3,-6,64*
COc1ccc(CN(C(=O)Cc2cccs2)C(C(=O)NC2CCCC2)c2ccncc2)cc1 (configuration not stated),0,-2,0,10,57*
Clc1ccc(CSc2cc3c(nn2)-c2ccccc2CC3)cc1Cl,1,4,10*,37,-9
O=c1c2ccccc2nc(SCc2ccc([N+](=O)[O-])cc2)n1-c1ccccc1,2,11,5,-2,54*
CC1=C(C#N)c2nc(N)c(C#N)c(C)c2/C1=C\c1ccc(C)cc1,2,4,0,4,100*
Cc1ccc(NC(=S)N2CCSC2c2cccs2)cc1 (configuration not stated),0,1,-1,25,48
Cc1ccc(/C=c2/sc3nnc(-c4ccccc4Cl)n3c2=O)o1,2,58,1,5,-7
COc1ccccc1CNC(=O)c1nn(-c2ccc(C)cc2)c(=O)c2c1c1ccccc1n2C,2,11,9.4*,-11,5
CCC(C)n1cnc2c(c1=O)c1nc3ccccc3nc1n2Cc1ccc(OC)cc1 (configuration not stated),8,14,2,65*,1
SMILES,ABCB1 block,ABCG2 inh,RAM inhibit,WT yeast gro inh,L major viab
CC(=O)Nc1ccc(NC(=O)COC(=O)c2c(C)nn(-c3ccccc3)c2C)cc1,0,-4,1,-5,67*
Cc1ccc(Nc2nc(/N=C/NO)n[nH]2)cc1C,1,6,2,1,-3
N#CC1=C(Nc2ccccc2)SC=C(c2ccccc2)N=C1N1CCOCC1,0,1,0,4,0
COc1ccc(C(C)=O)cc1COc1ccc([N+](=O)[O-])c(C)c1,0,1,8.6*,-8,6
Cc1[nH]c2ccccc2c1C(=O)COC(=O)CCS(=O)(=O)c1ccccc1Cl,0,4,4,8,60*
CC(C)NC(=O)NC(=O)COC(=O)c1cc[n+]([O-])cc1,0,7,1,-14,-1
CCOC(=O)C1=C(C)NC(C)=C(C(=O)OCC)C1c1sccc1C,3,12,0,5,96*
O=C(Nc1cccc(NC(=O)c2ccc(-c3cccc(Br)c3)o2)c1)c1ccco1,2,-6,4,32,60*
Cc1ccccc1OCC(=O)OC(C(=O)c1ccccc1)c1ccccc1 (configuration not stated),-1,-3,10*,8,33
O=C1CN(C(=O)/C=C/c2ccc(Cl)cc2Cl)CCN1,1,15,0,1,-1
CC(C)(C)n1nnnc1C(c1ccncc1)N1CCCCCC1 (configuration not stated),0,2,2,14,-3
CCN(CC)S(=O)(=O)c1ccc(C(=O)NCCc2cc3c(OC)ccc(OC)c3[nH]c2=O)cc1,7,11,1,24,2
Cc1noc(C)c1CSc1nc2ccccc2[nH]1,0,1,1,-5,-2
Cc1nc2ncnn2c(N2CCN(C(c3ccccc3)c3ccccc3)CC2)c1C,1,4,1,4,68*
CCCCCC(=O)NNC(=S)NC(=O)c1ccc([N+](=O)[O-])cc1,-1,-3,-1,62*,-4
O=C(N/N=C/c1ccccc1OC(=O)c1ccc2c(c1)OCO2)c1cccc(F)c1,2,24,4,18,-5
Cc1c(Cl)cccc1NC(=O)CCCn1nc([N+](=O)[O-])cc1C,1,4,2,-3,-5
COc1ccc(C(=O)NC(=S)NNC(=O)c2ccc(NC(C)=O)cc2)cc1Br,-1,-2,1,-7,77*
O=C(N/C(=C/c1cccc([N+](=O)[O-])c1)C(=O)N1CCCCCC1)c1cccs1,1,4,6,3,61*
Cc1ccc2nc(-c3ccncc3)c(NC3CCCCC3)n2c1,2,6,1,1,65*
C/C(=N\Nc1ncc(Cl)cc1Cl)c1ccccn1,2,19,0,83,100*
O=C(CN1CCN(Cc2ccc(F)cc2Cl)C1=O)NCCc1ccccc1,0,1,1,25,-3
NC1=NC(=O)/C(=C\c2cccnc2)S1,0,4,0,-18,0
COc1ccccc1N1CCN(S(=O)(=O)c2cccs2)CC1,1,1,1,4,54*

# Bioassay records deposited in PubChem by several laboratories.
